Results reported in ChEMBL document CHEMBL5244264, “Design, synthesis, and structure activity relationship (SAR) studies of novel imidazo[1,2-a] pyridine derivatives as Nek2 inhibitors” (Bioorg Med Chem, 2020).

How the values were obtained:
Type in all cases: functional, cell-based
MGC-803 = assay: Antitumor activity against human MGC-803 cells assessed as inhibition of cell proliferation incubated for 72 hrs by MTT assay; conditions: MGC-803, 72 h
Hep 3B2 = assay: Antitumor activity against human Hep3B cells assessed as inhibition of cell proliferation incubated for 72 hrs by MTT assay
Outline: (§1)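 Cells were exposed to a range of compound concentrations for 72 h at 37 °C. Proliferation was read by MTT assay, and IC50 values are reported.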

Bel-7402 = assay: Antitumor activity against human Bel-7402 cells assessed as inhibition of cell proliferation incubated for 72 hrs by MTT assay; conditions: Bel-7402, 72 h; outline: as §1
HCT-116 = assay: Antitumor activity against human HCT-116 cells assessed as inhibition of cell proliferation incubated for 72 hrs by MTT assay; conditions: HCT-116, 72 h; outline: as §1

Row | SMILES | IC50 (MGC-803) [µM] | other results
1 | CC(Oc1cc(-c2cnc3cc(-c4cnn(C)c4)ccn23)sc1C(N)=O)c1ccccc1F (stereo not given) | 3.52 | –
2 | COC(=O)c1sc(-c2cnc3cc(-c4cnn(C)c4)ccn23)cc1OC(C)c1ccccc1F (stereo not given) | 11.1 | –
3 | COC(=O)c1sc(-c2cnc3cc(-c4cnn(CCN5CCCCC5)c4)ccn23)cc1OC(C)c1ccccc1C(F)(F)F (stereo not given) | 7.36 | –
4 | COC(=O)c1sc(-c2cnc3cc(-c4cnn(CCCN5CCN(C)CC5)c4)ccn23)cc1OC(C)c1ccccc1C(F)(F)F (stereo not given) | 3.76 | –
5 | COC(=O)c1sc(-c2cnc3cc(-c4cnn(CCN(C)C)c4)ccn23)cc1OC(C)c1ccccc1C(F)(F)F (stereo not given) | 0.32 | –
6 | COC(=O)c1sc(-c2cnc3cc(-c4cnn(CCN(C)C)c4)ccn23)cc1OC(C)c1cccc(F)c1 (stereo not given) | 1.57 | –
7 | CC(Oc1cc(-c2cnc3cc(-c4cnn(CCN5CCCC5)c4)ccn23)sc1C(N)=O)c1ccccc1C(F)(F)F (stereo not given) | 8.4 | –
8 | CC(Oc1cc(-c2cnc3cc(-c4cnn(CCN(C)C)c4)ccn23)sc1C(N)=O)c1ccccc1 (stereo not given) | 1.95 | –
9 | CN(C)CCn1cc(-c2ccn3c(-c4ccc(C(N)=O)c(OCc5cccc(F)c5)c4)cnc3c2)cn1 | 0.65 | IC50 (Hep 3B2): 1.07 µM; IC50 (Bel-7402): 6.37 µM; IC50 (HCT-116): 0.7 µM
10 | CC(Oc1cc(-c2cnc3cc(-c4cnn(C)c4)ccn23)sc1C(N)=O)c1cccc(C(F)(F)F)c1 (stereo not given) | 3.48 | –
11 | COC(=O)c1sc(-c2cnc3cc(-c4cnn(C)c4)ccn23)cc1OC(C)c1ccccc1C(F)(F)F (stereo not given) | 3.92 | –
12 | CC(Oc1cc(-c2cnc3cc(-c4cnn(CCN5CCCCC5)c4)ccn23)sc1C(N)=O)c1ccccc1C(F)(F)F (stereo not given) | 8.68 | –
13 | COC(=O)c1sc(-c2cnc3cc(-c4cnn(CCN(C)C)c4)ccn23)cc1OC(C)c1cccc(C(F)(F)F)c1 (stereo not given) | 4.71 | –
14 | COC(=O)c1sc(-c2cnc3cc(-c4cnn(C)c4)ccn23)cc1OC(C)c1cccc(F)c1 (stereo not given) | > 30 | –
15 | COC(=O)c1sc(-c2cnc3cc(-c4cnn(CCN5CCCC5)c4)ccn23)cc1OC(C)c1ccccc1C(F)(F)F (stereo not given) | 2.05 | –
16 | COC(=O)c1sc(-c2cnc3cc(-c4cnn(CCN(C)C)c4)ccn23)cc1OC(C)c1ccccc1F (stereo not given) | 2.47 | –
17 | CC(Oc1cc(-c2cnc3cc(-c4cnn(CCN(C)C)c4)ccn23)sc1C(N)=O)c1cccc(C(F)(F)F)c1 (stereo not given) | 6.81 | –

Row | SMILES | IC50 (MGC-803) [µM] | other results
18 | CC(Oc1cc(-c2cnc3cc(-c4cnn(C5CCN(C(=O)OC(C)(C)C)C5)c4)ccn23)sc1C(N)=O)c1ccccc1C(F)(F)F (stereo not given) | 0.55 | –
19 | COC(=O)c1sc(-c2cnc3cc(-c4cnn(CCN(C)C)c4)ccn23)cc1OC(C)c1ccccc1 (stereo not given) | 1.29 | –
20 | CC(Oc1cc(-c2cnc3cc(-c4cnn(C)c4)ccn23)sc1C(N)=O)c1cccc(F)c1 (stereo not given) | 16.4 | –
21 | COC(=O)c1sc(-c2cnc3cc(-c4cnn(C5CCN(C(=O)OC(C)(C)C)CC5)c4)ccn23)cc1OC(C)c1ccccc1C(F)(F)F (stereo not given) | 20.4 | –
22 | COC(=O)c1sc(-c2cnc3cc(-c4cnn(CCN5CCOCC5)c4)ccn23)cc1OC(C)c1ccccc1C(F)(F)F (stereo not given) | 5.9 | –
23 | CC(Oc1cc(-c2cnc3cc(-c4cnn(CC5CN(C(=O)OC(C)(C)C)C5)c4)ccn23)sc1C(N)=O)c1ccccc1C(F)(F)F (stereo not given) | 0.038 | IC50 (Hep 3B2): 1.25 µM; IC50 (Bel-7402): 10.4 µM; IC50 (HCT-116): 0.48 µM
24 | CC(Oc1cc(-c2cnc3cc(-c4cnn(CCN(C)C)c4)ccn23)sc1C(N)=O)c1ccccc1F (stereo not given) | 2.91 | –
25 | CC(Oc1cc(-c2cnc3cc(-c4cnn(CCCN5CCN(C)CC5)c4)ccn23)sc1C(N)=O)c1ccccc1C(F)(F)F (stereo not given) | 0.054 | IC50 (Hep 3B2): 1.18 µM; IC50 (Bel-7402): 5.99 µM; IC50 (HCT-116): 0.46 µM
26 | COC(=O)c1sc(-c2cnc3cc(-c4cnn(C)c4)ccn23)cc1OC(C)c1cccc(C(F)(F)F)c1 (stereo not given) | 17.3 | –
27 | CC(Oc1cc(-c2cnc3cc(-c4cnn(CCN5CCOCC5)c4)ccn23)sc1C(N)=O)c1ccccc1C(F)(F)F (stereo not given) | 0.044 | IC50 (Hep 3B2): 1.25 µM; IC50 (Bel-7402): 4.33 µM; IC50 (HCT-116): 0.36 µM
28 | CC(Oc1cc(-c2cnc3cc(-c4cnn(C)c4)ccn23)sc1C(N)=O)c1ccccc1 (stereo not given) | 2.98 | –
29 | COC(=O)c1sc(-c2cnc3cc(-c4cnn(C)c4)ccn23)cc1OC(C)c1ccccc1 (stereo not given) | 9.18 | –
30 | COC(=O)c1sc(-c2cnc3cc(-c4cnn(C5CCN(C(=O)OC(C)(C)C)C5)c4)ccn23)cc1OC(C)c1ccccc1C(F)(F)F (stereo not given) | 20.3 | –
31 | CC(Oc1cc(-c2cnc3cc(-c4cnn(CCN(C)C)c4)ccn23)sc1C(N)=O)c1cccc(F)c1 (stereo not given) | 6.02 | –
32 | CC(Oc1cc(-c2cnc3cc(-c4cnn(C5CCN(C(=O)OC(C)(C)C)CC5)c4)ccn23)sc1C(N)=O)c1ccccc1C(F)(F)F (stereo not given) | 1.81 | –
33 | COC(=O)c1sc(-c2cnc3cc(-c4cnn(CC5CN(C(=O)OC(C)(C)C)C5)c4)ccn23)cc1OC(C)c1ccccc1C(F)(F)F (stereo not given) | 19.3 | –
